Results taken from ChEMBL document CHEMBL3112482, “Nonclassical antifolates, part 5. Benzodiazepine analogs as a new class of DHFR inhibitors: synthesis, antitumor testing and molecular modeling study” (Eur J Med Chem, 2014).

Experiments:
Format in all cases: functional
T47D = test: Growth inhibition of human T47D cells at 10 uM after 48 hrs; settings: read-out: GI
Outline: (§1)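 NCI 60-cell-line disease-oriented human tumor panel, single-dose primary screen at 10 µM. Data given as mean-graph percent growth of treated cells, reported as percent growth inhibition (GI %).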

[1] = Growth inhibition of human UACC257 cells at 10 uM after 48 hrs; settings: UACC-257, 48 h, read-out: GI; outline: as §1
[2] = Growth inhibition of human UO31 cells at 10 uM after 48 hrs; settings: UO-31, 48 h, read-out: GI; outline: as §1
NCI-H460 = test: Growth inhibition of human NCI-H460 cells at 10 uM after 48 hrs; settings: NCI-H460, 48 h, read-out: GI
Outline: (§2)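 Single-dose primary screen in the NCI 60 human tumour cell line panel, run at the NCI facility. The panel covers nine subpanels: leukaemia, non-small cell lung, colon, CNS, melanoma, ovarian, renal, prostate and breast. Read-out was percent growth of treated cells, shown as a mean graph and reported as percent growth inhibition.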

SW-620 = test: Growth inhibition of human SW620 cells at 10 uM after 48 hrs; settings: SW-620, 48 h, read-out: GI; outline: as §1
[3] = Growth inhibition of human HOP92 cells at 10 uM after 48 hrs; settings: HOP-92, 48 h, read-out: GI; outline: as §2
[4] = Growth inhibition of human NCI-ADR-RES cells at 10 uM after 48 hrs; settings: read-out: GI; outline: as §2
PC-3 = test: Growth inhibition of human PC3 cells at 10 uM after 48 hrs; settings: PC-3, 48 h, read-out: GI; outline: as §2
SNB-19 = test: Growth inhibition of human SNB19 cells at 10 uM after 48 hrs; settings: SNB-19, 48 h, read-out: GI; outline: as §1
[5] = Growth inhibition of human OVCAR4 cells at 10 uM after 48 hrs; settings: OVCAR-4, 48 h, read-out: GI; outline: as §2
NCI-H23 = test: Growth inhibition of human NCI-H23 cells at 10 uM after 48 hrs; settings: NCI-H23, 48 h, read-out: GI; outline: as §2
MDA-MB-231 = test: Growth inhibition of human MDA-MB-231 cells at 10 uM after 48 hrs; settings: MDA-MB-231, 48 h, read-out: GI; outline: as §2
MCF7 = test: Growth inhibition of human MCF7 cells at 10 uM after 48 hrs; settings: MCF7, 48 h, read-out: GI; outline: as §2
CCRF-CEM = test: Growth inhibition of human CCRF-CEM cells at 10 uM after 48 hrs; settings: read-out: GI; outline: as §2
786-0 = test: Growth inhibition of human 786-0 cells at 10 uM after 48 hrs; settings: 786-0, 48 h, read-out: GI; outline: as §2
SK-MEL-5 = test: Growth inhibition of human SK-MEL-5 cells at 10 uM after 48 hrs; settings: SK-MEL-5, 48 h, read-out: GI; outline: as §1
[6] = Growth inhibition of human OVCAR5 cells at 10 uM after 48 hrs; settings: OVCAR-5, 48 h, read-out: GI; outline: as §2
CAKI-1 = test: Growth inhibition of human CAKI-1 cells at 10 uM after 48 hrs; settings: CAKI-1, 48 h, read-out: GI; outline: as §2
ACHN = test: Growth inhibition of human ACHN cells at 10 uM after 48 hrs; settings: read-out: GI; outline: as §2
[7] = Growth inhibition of human SF539 cells at 10 uM after 48 hrs; settings: SF-539, 48 h, read-out: GI; outline: as §1
NCI-H322M = test: Growth inhibition of human NCI-H322M cells at 10 uM after 48 hrs; settings: read-out: GI; outline: as §2
SF-268 = test: Growth inhibition of human SF268 cells at 10 uM after 48 hrs; settings: SF-268, 48 h, read-out: GI; outline: as §1
HL-60(TB) = test: Growth inhibition of human HL-60(TB) cells at 10 uM after 48 hrs; settings: HL-60, 48 h, read-out: GI
Outline: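 NCI 60-cell-line human tumour panel covering nine subpanels (leukaemia, non-small cell lung, colon, CNS, melanoma, ovarian, renal, prostate, breast), run at the NCI facility. Primary screen tested a single dose of each compound. Read-out was percent growth of treated cells versus untreated cells, reported from the mean graph as percentage growth inhibition.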

[8] = Growth inhibition of human Hs 578T cells at 10 uM after 48 hrs; settings: read-out: GI; outline: as §2
K562 = test: Growth inhibition of human K562 cells at 10 uM after 48 hrs; settings: K562, 48 h, read-out: GI; outline: as §2
[9] = Growth inhibition of human EKVX cells at 10 uM after 48 hrs; settings: read-out: GI; outline: as §2
DU-145 = test: Growth inhibition of human DU145 cells at 10 uM after 48 hrs; settings: DU-145, 48 h, read-out: GI; outline: as §2
[10] = Growth inhibition of human RXF393 cells at 10 uM after 48 hrs; settings: RXF 393, 48 h, read-out: GI; outline: as §2
[11] = Growth inhibition of human HCC2998 cells at 10 uM after 48 hrs; settings: HCC 2998, 48 h, read-out: GI; outline: as §2
SK-MEL-28 = test: Growth inhibition of human SK-MEL-28 cells at 10 uM after 48 hrs; settings: SK-MEL-28, 48 h, read-out: GI; outline: as §1
MDA-MB-468 = test: Growth inhibition of human MDA-MB-468 cells at 10 uM after 48 hrs; settings: MDA-MB-468, 48 h, read-out: GI; outline: as §2
A498 = test: Growth inhibition of human A498 cells at 10 uM after 48 hrs; settings: A498, 48 h, read-out: GI; outline: as §2
IGROV-1 = test: Growth inhibition of human IGROV1 cells at 10 uM after 48 hrs; settings: IGROV-1, 48 h, read-out: GI; outline: as §2
SNB-75 = test: Growth inhibition of human SNB75 cells at 10 uM after 48 hrs; settings: SNB-75, 48 h, read-out: GI; outline: as §1
SR = test: Growth inhibition of human SR cells at 10 uM after 48 hrs; settings: read-out: GI; outline: as §1
KM12 = test: Growth inhibition of human KM12 cells at 10 uM after 48 hrs; settings: KM12, 48 h, read-out: GI; outline: as §2
TK-10 = test: Growth inhibition of human TK10 cells at 10 uM after 48 hrs; settings: TK-10, 48 h, read-out: GI; outline: as §1
SK-OV-3 = test: Growth inhibition of human SKOV3 cells at 10 uM after 48 hrs; settings: SK-OV-3, 48 h, read-out: GI; outline: as §1

COc1ccc(/C=C2\CCCc3c2nc(C)nc3-c2ccc(OC)cc2)cc1
inhibition of growth at 10 µM (T47D): < 30%
inhibition of growth at 10 µM [1]: < 30%
inhibition of growth at 10 µM [2]: < 30%
inhibition of growth at 10 µM (NCI-H460): < 30%
inhibition of growth at 10 µM (SW-620): < 30%
inhibition of growth at 10 µM [3]: < 30%
inhibition of growth at 10 µM [4]: < 30%
inhibition of growth at 10 µM (PC-3): < 30%
inhibition of growth at 10 µM (SNB-19): < 30%
inhibition of growth at 10 µM [5]: < 30%
inhibition of growth at 10 µM (NCI-H23): < 30%
inhibition of growth at 10 µM (MDA-MB-231): < 30%
inhibition of growth at 10 µM (MCF7): < 30%
inhibition of growth at 10 µM (CCRF-CEM): < 30%
inhibition of growth at 10 µM (786-0): < 30%
inhibition of growth at 10 µM (SK-MEL-5): < 30%
inhibition of growth at 10 µM [6]: < 30%
inhibition of growth at 10 µM (CAKI-1): < 30%
inhibition of growth at 10 µM (ACHN): < 30%
inhibition of growth at 10 µM [7]: < 30%
inhibition of growth at 10 µM (NCI-H322M): < 30%
inhibition of growth at 10 µM (SF-268): < 30%
inhibition of growth at 10 µM (HL-60(TB)): < 30%
inhibition of growth at 10 µM [8]: < 30%
inhibition of growth at 10 µM (K562): < 30%
inhibition of growth at 10 µM [9]: < 30%
inhibition of growth at 10 µM (DU-145): < 30%
inhibition of growth at 10 µM [10]: < 30%
inhibition of growth at 10 µM [11]: < 30%
inhibition of growth at 10 µM (SK-MEL-28): < 30%
inhibition of growth at 10 µM (MDA-MB-468): < 30%
inhibition of growth at 10 µM (A498): < 30%
inhibition of growth at 10 µM (IGROV-1): < 30%
inhibition of growth at 10 µM (SNB-75): < 30%
inhibition of growth at 10 µM (SR): < 30%
inhibition of growth at 10 µM (KM12): < 30%
inhibition of growth at 10 µM (TK-10): < 30%
inhibition of growth at 10 µM (SK-OV-3): < 30%

Cc1nc2c(c(-c3ccc(Cl)cc3)n1)CCC/C2=C\c1ccc(Cl)cc1
inhibition of growth at 10 µM (T47D): < 30%
inhibition of growth at 10 µM [1]: < 30%
inhibition of growth at 10 µM [2]: < 30%
inhibition of growth at 10 µM (NCI-H460): < 30%
inhibition of growth at 10 µM (SW-620): < 30%
inhibition of growth at 10 µM [3]: < 30%
inhibition of growth at 10 µM [4]: < 30%
inhibition of growth at 10 µM (PC-3): < 30%
inhibition of growth at 10 µM (SNB-19): < 30%
inhibition of growth at 10 µM [5]: < 30%
inhibition of growth at 10 µM (NCI-H23): < 30%
inhibition of growth at 10 µM (MDA-MB-231): < 30%
inhibition of growth at 10 µM (MCF7): 68.7%
inhibition of growth at 10 µM (CCRF-CEM): < 30%
inhibition of growth at 10 µM (786-0): < 30%
inhibition of growth at 10 µM (SK-MEL-5): < 30%
inhibition of growth at 10 µM [6]: < 30%
inhibition of growth at 10 µM (CAKI-1): < 30%
inhibition of growth at 10 µM (ACHN): < 30%
inhibition of growth at 10 µM [7]: < 30%
inhibition of growth at 10 µM (NCI-H322M): < 30%
inhibition of growth at 10 µM (SF-268): < 30%
inhibition of growth at 10 µM (HL-60(TB)): < 30%
inhibition of growth at 10 µM [8]: < 30%
inhibition of growth at 10 µM (K562): < 30%
inhibition of growth at 10 µM [9]: < 30%
inhibition of growth at 10 µM (DU-145): < 30%
inhibition of growth at 10 µM [10]: < 30%
inhibition of growth at 10 µM [11]: 58.5%
inhibition of growth at 10 µM (SK-MEL-28): < 30%
inhibition of growth at 10 µM (MDA-MB-468): < 30%
inhibition of growth at 10 µM (A498): < 30%
inhibition of growth at 10 µM (IGROV-1): < 30%
inhibition of growth at 10 µM (SNB-75): < 30%
inhibition of growth at 10 µM (SR): < 30%
inhibition of growth at 10 µM (KM12): 62%
inhibition of growth at 10 µM (TK-10): < 30%
inhibition of growth at 10 µM (SK-OV-3): < 30%
